Measurements: ChEMBL document CHEMBL2163244, “Structure-guided design, synthesis and biological evaluation of novel DNA ligase inhibitors with in vitro and in vivo anti-staphylococcal activity” (Bioorg Med Chem Lett, 2012)
Values after ≈ are worked out from the molar mass of the structure shown. Active and inactive are the calls of the source. The rule behind the calls is not given here.

Experiments:
[1] = molecular target: T1, Dihydrofolate reductase (Homo sapiens) (UniProt P00374); experiment: Inhibition of human DHFR
T1 sequence (whole entry): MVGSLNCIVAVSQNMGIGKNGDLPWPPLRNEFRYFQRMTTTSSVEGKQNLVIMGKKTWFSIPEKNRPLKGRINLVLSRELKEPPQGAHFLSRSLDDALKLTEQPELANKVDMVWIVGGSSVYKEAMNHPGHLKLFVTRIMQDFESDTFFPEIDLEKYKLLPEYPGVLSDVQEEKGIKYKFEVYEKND

[2] = molecular target: DNA ligase 1 (Homo sapiens) (UniProt P18858); experiment: Inhibition of human DNA Ligase 1
[3] = system: Haemophilus influenzae; experiment: Antibacterial activity against wild type Haemophilus influenzae A921 by CLSI dilution method; assay type: functional
[4] = system: Staphylococcus aureus; experiment: Antibacterial activity against wild type Staphylococcus aureus ATCC 29213 by CLSI dilution method; assay type: functional
[5] = Inhibition of Streptococcus pneumoniae NAD-dependent DNA ligase assessed as equilibrium dissociation constant
[6] = Inhibition of Escherichia coli NAD-dependent DNA ligase
[7] = system: Streptococcus pneumoniae; experiment: Antibacterial activity against wild type Streptococcus pneumoniae A-216 by CLSI dilution method; assay type: functional
[8] = system: Escherichia coli; experiment: Antibacterial activity against tolC/rfaC-deficient Escherichia coli; assay type: functional
[9] = system: Escherichia coli; experiment: Antibacterial activity against tolC/rfaC-deficient Escherichia coli harboring ligA251 mutant; assay type: functional
Procedure, shortened: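 MIC read-out. The E. coli strain carries only the ligA251 allele (L15F exchange), which gives more than 20-fold reduced ligation activity and sensitizes it to LigA inhibitors.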

DNA ligase 1 (Homo sapiens), sequence (P18858 whole entry): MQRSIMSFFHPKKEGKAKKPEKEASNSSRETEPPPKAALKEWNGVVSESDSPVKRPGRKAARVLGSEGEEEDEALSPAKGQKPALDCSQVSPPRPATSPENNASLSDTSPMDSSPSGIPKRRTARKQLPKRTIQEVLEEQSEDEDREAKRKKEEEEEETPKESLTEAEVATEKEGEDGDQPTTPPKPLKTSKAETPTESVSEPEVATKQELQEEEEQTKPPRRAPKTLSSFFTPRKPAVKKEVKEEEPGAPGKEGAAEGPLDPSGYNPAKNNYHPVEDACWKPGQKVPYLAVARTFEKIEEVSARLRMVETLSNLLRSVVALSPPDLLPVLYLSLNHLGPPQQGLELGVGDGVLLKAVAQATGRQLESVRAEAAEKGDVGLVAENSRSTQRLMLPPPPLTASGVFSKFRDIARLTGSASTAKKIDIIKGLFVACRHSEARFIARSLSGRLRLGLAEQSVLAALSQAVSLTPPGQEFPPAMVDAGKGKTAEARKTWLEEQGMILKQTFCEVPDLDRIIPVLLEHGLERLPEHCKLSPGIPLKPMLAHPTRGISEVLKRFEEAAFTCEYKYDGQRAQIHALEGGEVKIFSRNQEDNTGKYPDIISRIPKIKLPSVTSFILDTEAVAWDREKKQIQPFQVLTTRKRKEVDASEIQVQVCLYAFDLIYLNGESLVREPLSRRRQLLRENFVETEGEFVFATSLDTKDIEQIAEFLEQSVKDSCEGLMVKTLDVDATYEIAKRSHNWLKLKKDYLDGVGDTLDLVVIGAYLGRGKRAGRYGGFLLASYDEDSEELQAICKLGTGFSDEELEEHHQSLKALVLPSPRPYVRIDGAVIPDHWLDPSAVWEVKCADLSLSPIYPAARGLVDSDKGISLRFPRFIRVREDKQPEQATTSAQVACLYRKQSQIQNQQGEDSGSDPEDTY

SMILES | inhibition [1] | inhibition [2] | MIC [3] | MIC [4] | Kd [5] | IC50 [6] | MIC [7] | MIC [8] | MIC [9]
NC(=O)c1cc2cc(CO)c(C(F)(F)F)nc2nc1N | inactive | inactive | 2 µg/mL (≈ 6.99 µM) | > 16 µg/mL | 389 nM | 500 nM | > 16 µg/mL | > 16 µg/mL | 2 µg/mL (≈ 6.99 µM)
NC(=O)c1cc2c(N3CCC(O)CC3)c(Br)c(C(F)(F)F)nc2nc1N | inactive | inactive | > 16 µg/mL | > 16 µg/mL | 39 nM | 700 nM | 16 µg/mL (≈ 36.8 µM) | 8 µg/mL (≈ 18.4 µM) | 0.25 µg/mL (≈ 0.576 µM)
CCc1cc2cc(C(N)=O)c(N)nc2nc1C(F)(F)F | inactive | inactive | 2 µg/mL (≈ 7.04 µM) | 4 µg/mL (≈ 14.1 µM) | 75 nM | 600 nM | > 16 µg/mL | 8 µg/mL (≈ 28.1 µM) | 0.25 µg/mL (≈ 0.88 µM)
C=Cc1cc2cc(C(N)=O)c(N)nc2nc1C(F)(F)F | inactive | inactive | 1 µg/mL (≈ 3.54 µM) | 2 µg/mL (≈ 7.09 µM) | 89 nM | 400 nM | > 16 µg/mL | 8 µg/mL (≈ 28.3 µM) | 0.125 µg/mL (≈ 0.443 µM)
COCCc1cc(C(F)(F)F)nc2nc(N)c(C(N)=O)cc12 | inactive | inactive | 4 µg/mL (≈ 12.7 µM) | > 16 µg/mL | 458 nM | 10000 nM | > 16 µg/mL | > 16 µg/mL | 2 µg/mL (≈ 6.36 µM)
NC(=O)c1cc2ccc(C(F)(F)F)nc2nc1N | inactive | inactive | 0.5 µg/mL (≈ 1.95 µM) | 8 µg/mL (≈ 31.2 µM) | 101 nM | 500 nM | > 16 µg/mL | 16 µg/mL (≈ 62.5 µM) | 0.125 µg/mL (≈ 0.488 µM)
CN(CCO)c1c(Br)c(C(F)(F)F)nc2nc(N)c(C(N)=O)cc12 | inactive | inactive | 4 µg/mL (≈ 9.8 µM) | 8 µg/mL (≈ 19.6 µM) | 57 nM | 700 nM | 8 µg/mL (≈ 19.6 µM) | > 16 µg/mL | 0.5 µg/mL (≈ 1.22 µM)
NC(=O)c1cc2c(CCO)cc(C(F)(F)F)nc2nc1N | inactive | inactive | 1 µg/mL (≈ 3.33 µM) | > 16 µg/mL | 431 nM | 10000 nM | > 16 µg/mL | > 16 µg/mL | 1 µg/mL (≈ 3.33 µM)
NC(=O)c1cc2c(N3CC(O)C3)c(Br)c(C(F)(F)F)nc2nc1N | inactive | inactive | 4 µg/mL (≈ 9.85 µM) | 16 µg/mL (≈ 39.4 µM) | 43 nM | 500 nM | > 16 µg/mL | 4 µg/mL (≈ 9.85 µM) | 0.125 µg/mL (≈ 0.308 µM)
NCc1cc(C(F)(F)F)nc2nc(N)c(C(N)=O)cc12 | inactive | inactive | 4 µg/mL (≈ 14 µM) | > 16 µg/mL | 102 nM | 2500 nM | > 16 µg/mL | > 16 µg/mL | 1 µg/mL (≈ 3.51 µM)
NC(=O)c1cc2c(N3CC[C@@H](N)C3)c(Br)c(C(F)(F)F)nc2nc1N | inactive | inactive | 8 µg/mL (≈ 19.1 µM) | > 16 µg/mL | 86 nM | 1000 nM | > 16 µg/mL | > 16 µg/mL | 1 µg/mL (≈ 2.39 µM)
CC(C)(OCc1ccccc1)c1nc2nc(N)c(C(N)=O)cc2cc1Br | inactive | inactive | > 16 µg/mL | > 16 µg/mL | 4310 nM | > 5000 nM | > 16 µg/mL | > 16 µg/mL | 8 µg/mL (≈ 19.3 µM)
CC(C)(C)OC(=O)N1CC(c2nc3nc(N)c(C(N)=O)cc3cc2Br)C1 | inactive | inactive | > 16 µg/mL | > 16 µg/mL | 2610 nM | > 5000 nM | > 16 µg/mL | > 16 µg/mL | –
Nc1ccc2c(Cl)cc(C(F)(F)F)nc2n1 | – | – | – | – | – | 25000 nM | – | – | –
